Consider four compounds from ChEMBL document CHEMBL1155278, “3,4-Diaryl-isoxazoles and -imidazoles as potent dual inhibitors of p38alpha mitogen activated protein kinase and casein kinase 1delta” (J Med Chem, 2009).

For test [1], the target named is Casein kinase I isoform delta (Rattus norvegicus, UniProt Q06486). Put plainly: Inhibition of GST-fused rat CK1delta by Cherenkov counting in presence of 20 uM ATP.
The target of test [2] is Tyrosine-protein kinase Yes (Homo sapiens) (UniProt P07947). Put plainly: Inhibition of YES1 at 0.1 uM by Cherenkov counting in presence of 20 uM ATP. An outline of the steps: (§1)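 Single-concentration screen at 0.1 μM in a 76-kinase panel. ATP for each kinase was set near its Km for ATP. Residual activity is given as a percentage of control assays without compound, mean of n = 3 ± SD.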

Test [3] concerns the target Mitogen-activated protein kinase 15 (Homo sapiens) (UniProt Q8TD08). Put plainly: Inhibition of ERK8 assessed as residual activity at 0.1 uM by Cherenkov counting relative to control in presence of 5 uM ATP. A digest of the protocol:
(§2)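 Single-concentration screen at 0.1 µM across a panel of 76 protein kinases. Each kinase was run at an ATP concentration approximating its ATP Km. Results are % mean residual activity versus control assays without compound (n = 3 ± SD).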

Test [4] deals with T1, Protein kinase C zeta type (Homo sapiens) (UniProt Q05513).
T1 sequence (whole entry): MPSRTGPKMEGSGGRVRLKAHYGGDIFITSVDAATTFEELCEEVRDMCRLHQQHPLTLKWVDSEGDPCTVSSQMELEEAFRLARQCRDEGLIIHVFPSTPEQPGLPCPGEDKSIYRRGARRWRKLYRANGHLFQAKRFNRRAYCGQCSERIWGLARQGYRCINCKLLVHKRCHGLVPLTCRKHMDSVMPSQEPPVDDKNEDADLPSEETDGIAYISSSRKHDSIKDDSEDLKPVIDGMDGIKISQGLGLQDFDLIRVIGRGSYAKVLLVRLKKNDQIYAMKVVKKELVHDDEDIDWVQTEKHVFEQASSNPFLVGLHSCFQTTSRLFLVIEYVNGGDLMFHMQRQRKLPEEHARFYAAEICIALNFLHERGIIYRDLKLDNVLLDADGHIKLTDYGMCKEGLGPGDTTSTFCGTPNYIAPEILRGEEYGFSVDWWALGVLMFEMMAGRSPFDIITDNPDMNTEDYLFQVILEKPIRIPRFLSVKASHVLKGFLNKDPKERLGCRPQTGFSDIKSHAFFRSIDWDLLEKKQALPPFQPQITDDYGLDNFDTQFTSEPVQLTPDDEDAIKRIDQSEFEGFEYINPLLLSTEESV
Put plainly: Inhibition of PKCzeta assessed as residual activity at 0.1 uM by Cherenkov counting relative to control in presence of 5 uM ATP. An outline of the steps: as §1

Test [5] addresses Calcium/calmodulin-dependent protein kinase kinase 2 (Homo sapiens) (UniProt Q96RR4). Put plainly: Inhibition of CAMKKbeta assessed as residual activity at 0.1 uM by Cherenkov counting relative to control. An outline of the steps: as §2
The target of test [6] is Myosin light chain kinase, smooth muscle (Homo sapiens) (UniProt Q15746). Put plainly: Inhibition of smooth muscle MLCK assessed as residual activity at 0.1 uM by Cherenkov counting relative to control in presence of 50 uM ATP. A digest of the protocol: as §1
Test [7] deals with MAP kinase-activated protein kinase 3 (Homo sapiens) (UniProt Q16644). Put plainly: Inhibition of MAPKAPK3 assessed as residual activity at 10 uM by Cherenkov counting relative to control.
Test [8] addresses Calcium/calmodulin-dependent protein kinase kinase 2 (Homo sapiens) (UniProt Q96RR4). Put plainly: Inhibition of CAMKKbeta assessed as residual activity at 10 uM by Cherenkov counting relative to control. An outline of the steps:
(§3)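 Single-point profiling at 10 µM in a panel of 78 protein kinases. Kinase activity is expressed as a percentage relative to control assays without compound.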

The target in test [9] is T2, Serine/threonine-protein kinase 3 (Homo sapiens) (UniProt Q13188).
T2 sequence (whole entry): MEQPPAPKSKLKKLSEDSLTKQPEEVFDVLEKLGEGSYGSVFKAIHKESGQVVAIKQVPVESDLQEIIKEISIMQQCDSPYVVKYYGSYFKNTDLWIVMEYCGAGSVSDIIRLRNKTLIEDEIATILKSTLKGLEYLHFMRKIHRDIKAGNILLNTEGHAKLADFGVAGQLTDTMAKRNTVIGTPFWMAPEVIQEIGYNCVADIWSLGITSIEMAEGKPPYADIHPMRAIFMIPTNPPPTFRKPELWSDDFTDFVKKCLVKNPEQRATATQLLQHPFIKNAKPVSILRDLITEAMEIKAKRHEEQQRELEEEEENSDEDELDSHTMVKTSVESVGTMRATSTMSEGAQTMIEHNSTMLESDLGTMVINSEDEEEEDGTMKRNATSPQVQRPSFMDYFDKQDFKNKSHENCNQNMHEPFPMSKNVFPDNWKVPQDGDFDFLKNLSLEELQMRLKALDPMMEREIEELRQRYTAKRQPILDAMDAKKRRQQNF
Put plainly: Inhibition of MST2 assessed as residual activity at 10 uM by Cherenkov counting relative to control in presence of 20 uM ATP.

Test [10] has as its target Homeodomain-interacting protein kinase 3 (Homo sapiens) (UniProt Q9H422). Put plainly: Inhibition of HIPK3 assessed as residual activity at 10 uM by Cherenkov counting relative to control. An outline of the steps:
as §3

Test [11] concerns the target Fibroblast growth factor receptor 1 (Homo sapiens) (UniProt P11362). Put plainly: Inhibition of FGFR1 assessed as residual activity at 10 uM by Cherenkov counting relative to control in presence of 20 uM ATP. An outline of the steps:
as §3

Test [12] has as its target T3, Serine/threonine-protein kinase TBK1 (Homo sapiens) (UniProt Q9UHD2).
T3 sequence (whole entry): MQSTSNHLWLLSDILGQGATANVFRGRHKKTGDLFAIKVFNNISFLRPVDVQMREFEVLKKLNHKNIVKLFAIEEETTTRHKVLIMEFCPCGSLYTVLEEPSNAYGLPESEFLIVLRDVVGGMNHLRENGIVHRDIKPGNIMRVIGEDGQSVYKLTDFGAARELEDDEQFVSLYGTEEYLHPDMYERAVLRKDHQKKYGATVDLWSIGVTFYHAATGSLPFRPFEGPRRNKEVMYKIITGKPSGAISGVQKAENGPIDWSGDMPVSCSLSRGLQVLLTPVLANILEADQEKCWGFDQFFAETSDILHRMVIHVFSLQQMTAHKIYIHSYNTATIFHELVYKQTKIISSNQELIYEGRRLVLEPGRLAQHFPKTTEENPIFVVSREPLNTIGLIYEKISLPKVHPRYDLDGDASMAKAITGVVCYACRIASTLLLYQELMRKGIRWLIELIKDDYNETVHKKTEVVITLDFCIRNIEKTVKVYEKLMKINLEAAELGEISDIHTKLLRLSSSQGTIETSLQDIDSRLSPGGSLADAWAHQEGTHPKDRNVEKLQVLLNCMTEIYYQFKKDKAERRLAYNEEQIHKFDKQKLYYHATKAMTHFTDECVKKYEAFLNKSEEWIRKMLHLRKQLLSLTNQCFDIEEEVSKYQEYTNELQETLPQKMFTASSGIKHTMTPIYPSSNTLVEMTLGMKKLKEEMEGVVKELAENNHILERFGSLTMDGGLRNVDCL
Put plainly: Inhibition of TBK1 assessed as residual activity at 10 uM by Cherenkov counting relative to control in presence of 50 uM ATP. An outline of the steps: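 Single-concentration profiling at 10 μM in a 78-kinase panel. Kinase activity is expressed as a percentage of control assays run without compound.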

A word on the IC50: it is the concentration that inhibits the measured activity by half. The inhibition is the percentage by which the read-out fell short of the control.

Chain of Calcium/calmodulin-dependent protein kinase kinase 2 (Homo sapiens) (Q96RR4 2-588 limits assumed): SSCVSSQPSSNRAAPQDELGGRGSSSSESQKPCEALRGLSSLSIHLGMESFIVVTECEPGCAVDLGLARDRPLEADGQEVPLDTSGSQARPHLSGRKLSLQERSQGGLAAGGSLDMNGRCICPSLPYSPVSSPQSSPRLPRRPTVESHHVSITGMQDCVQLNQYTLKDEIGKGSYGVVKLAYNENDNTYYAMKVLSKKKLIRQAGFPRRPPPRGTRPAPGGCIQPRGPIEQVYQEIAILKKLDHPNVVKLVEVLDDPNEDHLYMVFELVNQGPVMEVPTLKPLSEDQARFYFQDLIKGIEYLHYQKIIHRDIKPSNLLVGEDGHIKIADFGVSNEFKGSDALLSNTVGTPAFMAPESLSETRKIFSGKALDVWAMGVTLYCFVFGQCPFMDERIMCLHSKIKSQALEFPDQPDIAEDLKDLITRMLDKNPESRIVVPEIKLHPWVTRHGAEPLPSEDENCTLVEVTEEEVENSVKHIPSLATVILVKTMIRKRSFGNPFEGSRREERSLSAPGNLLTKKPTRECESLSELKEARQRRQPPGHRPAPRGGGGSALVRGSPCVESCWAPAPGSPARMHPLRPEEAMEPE
Chain of Casein kinase I isoform delta (Q06486 whole entry, the tested form may be a part, canonical isoform): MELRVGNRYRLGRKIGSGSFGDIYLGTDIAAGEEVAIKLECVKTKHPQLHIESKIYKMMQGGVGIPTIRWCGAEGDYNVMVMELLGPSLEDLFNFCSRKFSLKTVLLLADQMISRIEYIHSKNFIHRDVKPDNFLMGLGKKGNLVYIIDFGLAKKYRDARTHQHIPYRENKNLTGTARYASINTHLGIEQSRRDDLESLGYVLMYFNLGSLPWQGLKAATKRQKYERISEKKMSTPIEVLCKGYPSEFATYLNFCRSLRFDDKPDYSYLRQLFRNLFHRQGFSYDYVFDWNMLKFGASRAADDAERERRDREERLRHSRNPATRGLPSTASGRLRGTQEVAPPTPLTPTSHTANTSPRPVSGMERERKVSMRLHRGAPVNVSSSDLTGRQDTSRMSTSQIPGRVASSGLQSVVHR
Chain of Fibroblast growth factor receptor 1 (Homo sapiens) (P11362 22-822 limits assumed): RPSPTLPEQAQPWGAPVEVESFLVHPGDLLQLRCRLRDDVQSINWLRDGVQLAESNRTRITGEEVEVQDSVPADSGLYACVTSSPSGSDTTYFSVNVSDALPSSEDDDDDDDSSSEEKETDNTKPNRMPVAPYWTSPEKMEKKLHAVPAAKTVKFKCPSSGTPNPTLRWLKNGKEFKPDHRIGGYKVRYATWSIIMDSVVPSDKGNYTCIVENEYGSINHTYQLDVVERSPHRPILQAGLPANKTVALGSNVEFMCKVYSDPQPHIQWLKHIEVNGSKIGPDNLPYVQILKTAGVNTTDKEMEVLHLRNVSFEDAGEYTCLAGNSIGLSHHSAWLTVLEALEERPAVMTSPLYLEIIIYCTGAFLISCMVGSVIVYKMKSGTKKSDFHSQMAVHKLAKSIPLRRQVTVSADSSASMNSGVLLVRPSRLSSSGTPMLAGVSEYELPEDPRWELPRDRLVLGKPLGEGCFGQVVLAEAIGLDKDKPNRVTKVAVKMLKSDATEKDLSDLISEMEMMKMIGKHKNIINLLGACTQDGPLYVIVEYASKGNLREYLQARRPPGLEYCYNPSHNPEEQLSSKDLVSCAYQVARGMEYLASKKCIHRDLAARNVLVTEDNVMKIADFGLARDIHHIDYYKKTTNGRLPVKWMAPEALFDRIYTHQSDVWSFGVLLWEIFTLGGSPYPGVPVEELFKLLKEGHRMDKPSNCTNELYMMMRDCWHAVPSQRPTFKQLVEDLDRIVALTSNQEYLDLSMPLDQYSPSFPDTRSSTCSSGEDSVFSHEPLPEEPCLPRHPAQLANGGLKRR
Chain of Myosin light chain kinase, smooth muscle (Homo sapiens) (Q15746 whole entry): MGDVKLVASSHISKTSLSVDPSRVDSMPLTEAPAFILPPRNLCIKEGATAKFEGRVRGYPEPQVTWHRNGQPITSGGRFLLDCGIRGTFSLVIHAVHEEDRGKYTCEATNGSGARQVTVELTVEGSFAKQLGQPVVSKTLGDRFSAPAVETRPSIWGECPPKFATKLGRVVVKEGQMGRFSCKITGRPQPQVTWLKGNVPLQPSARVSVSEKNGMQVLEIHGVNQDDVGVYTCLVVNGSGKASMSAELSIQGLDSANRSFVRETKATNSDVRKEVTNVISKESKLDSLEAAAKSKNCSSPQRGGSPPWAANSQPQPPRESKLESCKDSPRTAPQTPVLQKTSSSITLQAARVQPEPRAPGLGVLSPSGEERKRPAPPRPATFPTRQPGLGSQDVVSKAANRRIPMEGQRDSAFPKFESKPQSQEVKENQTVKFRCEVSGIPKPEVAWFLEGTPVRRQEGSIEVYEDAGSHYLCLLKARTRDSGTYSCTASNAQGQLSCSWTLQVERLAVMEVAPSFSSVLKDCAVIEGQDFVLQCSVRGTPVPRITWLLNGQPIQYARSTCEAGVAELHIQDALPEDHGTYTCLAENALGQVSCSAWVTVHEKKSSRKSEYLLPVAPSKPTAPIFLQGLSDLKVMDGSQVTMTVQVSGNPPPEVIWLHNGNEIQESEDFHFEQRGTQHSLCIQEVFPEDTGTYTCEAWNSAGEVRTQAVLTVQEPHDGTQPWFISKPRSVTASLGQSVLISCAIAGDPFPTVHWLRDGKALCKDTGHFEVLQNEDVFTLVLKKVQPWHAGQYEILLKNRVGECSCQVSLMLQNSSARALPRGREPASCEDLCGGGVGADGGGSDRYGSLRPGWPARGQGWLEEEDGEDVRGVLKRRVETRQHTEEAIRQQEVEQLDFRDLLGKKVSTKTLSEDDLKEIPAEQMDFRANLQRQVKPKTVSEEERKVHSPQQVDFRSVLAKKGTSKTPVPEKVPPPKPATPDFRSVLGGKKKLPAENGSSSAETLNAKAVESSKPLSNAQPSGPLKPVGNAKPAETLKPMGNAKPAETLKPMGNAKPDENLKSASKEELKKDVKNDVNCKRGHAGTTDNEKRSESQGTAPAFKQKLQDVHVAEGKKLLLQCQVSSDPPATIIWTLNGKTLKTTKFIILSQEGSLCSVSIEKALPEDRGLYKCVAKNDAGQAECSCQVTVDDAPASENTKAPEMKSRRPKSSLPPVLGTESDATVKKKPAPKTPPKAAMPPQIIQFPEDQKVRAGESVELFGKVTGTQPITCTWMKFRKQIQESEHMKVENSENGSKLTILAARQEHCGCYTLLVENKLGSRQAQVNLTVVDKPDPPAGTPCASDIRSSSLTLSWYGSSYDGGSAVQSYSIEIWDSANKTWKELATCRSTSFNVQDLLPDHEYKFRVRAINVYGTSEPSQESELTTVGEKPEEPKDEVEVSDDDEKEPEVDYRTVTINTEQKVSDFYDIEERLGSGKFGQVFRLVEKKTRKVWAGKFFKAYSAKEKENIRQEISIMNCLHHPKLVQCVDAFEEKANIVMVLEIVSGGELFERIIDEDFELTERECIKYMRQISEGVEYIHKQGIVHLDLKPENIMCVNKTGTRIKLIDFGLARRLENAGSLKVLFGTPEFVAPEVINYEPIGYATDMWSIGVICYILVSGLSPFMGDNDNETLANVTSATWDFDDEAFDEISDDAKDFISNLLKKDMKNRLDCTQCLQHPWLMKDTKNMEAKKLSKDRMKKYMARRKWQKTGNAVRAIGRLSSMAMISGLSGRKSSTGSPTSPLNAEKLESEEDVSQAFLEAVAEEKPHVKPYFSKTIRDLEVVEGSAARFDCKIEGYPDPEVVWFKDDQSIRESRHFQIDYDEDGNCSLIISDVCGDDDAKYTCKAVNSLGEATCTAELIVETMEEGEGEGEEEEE
Chain of MAP kinase-activated protein kinase 3 (Homo sapiens) (Q16644 whole entry, looked up): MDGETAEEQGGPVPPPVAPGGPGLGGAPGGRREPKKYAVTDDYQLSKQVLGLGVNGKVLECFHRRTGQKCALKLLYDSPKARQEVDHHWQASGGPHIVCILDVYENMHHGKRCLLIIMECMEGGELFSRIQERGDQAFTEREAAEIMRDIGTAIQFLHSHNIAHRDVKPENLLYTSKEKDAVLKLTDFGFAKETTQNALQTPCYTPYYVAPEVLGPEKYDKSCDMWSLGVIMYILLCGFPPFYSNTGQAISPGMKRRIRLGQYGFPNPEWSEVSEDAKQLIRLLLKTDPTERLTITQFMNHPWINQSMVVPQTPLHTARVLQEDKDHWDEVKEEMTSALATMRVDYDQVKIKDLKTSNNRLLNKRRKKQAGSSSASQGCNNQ
Chain of Tyrosine-protein kinase Yes (Homo sapiens) (P07947 2-543 limits assumed): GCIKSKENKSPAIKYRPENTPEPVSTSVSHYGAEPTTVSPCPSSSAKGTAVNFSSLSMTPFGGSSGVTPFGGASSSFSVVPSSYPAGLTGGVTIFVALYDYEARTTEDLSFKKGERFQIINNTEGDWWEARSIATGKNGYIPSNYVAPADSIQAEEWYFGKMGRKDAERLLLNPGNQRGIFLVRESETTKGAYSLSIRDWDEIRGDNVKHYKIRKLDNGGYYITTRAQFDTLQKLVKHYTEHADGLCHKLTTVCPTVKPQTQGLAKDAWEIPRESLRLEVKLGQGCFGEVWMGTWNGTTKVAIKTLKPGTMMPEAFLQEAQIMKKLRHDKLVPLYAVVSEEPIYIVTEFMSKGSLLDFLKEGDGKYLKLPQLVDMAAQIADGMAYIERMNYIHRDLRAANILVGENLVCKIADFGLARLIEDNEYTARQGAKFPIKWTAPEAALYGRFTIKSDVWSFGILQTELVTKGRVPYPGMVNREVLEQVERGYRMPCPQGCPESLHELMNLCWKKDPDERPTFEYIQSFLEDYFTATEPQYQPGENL

As to `COc1ccc(/C=C/C(=O)Nc2cc(-c3[nH]c(SC)nc3-c3ccc(F)cc3)ccn2)c(OC)c1`, the IC50 in test [1] worked out at 5 nM. The inhibition in test [2] is 76%. Further, the Activity in [3] is 83%; in test [4] it was 79%; in [5], 88%; in test [6] it was 82%.

Consider `CC(C)c1onc(-c2ccc(F)cc2)c1-c1ccncc1`, for which the Activity is 104% in test [7]; 99% in [8]; 95% in [9]; 92% in [10]; 81% in [11]; 90% in [12]. For the same compound, the half-inhibitory concentration (IC50) in [1] is 230 nM.

As for `CC(C)c1noc(-c2ccc(F)cc2)c1-c1ccncc1`, the Activity in [7] was 113%; in [8], 97%; in test [9], 95%; in test [10], 100%; in test [11] it was 95%; in test [12], 80%.

On to `COc1ccc(/C=C/C(=O)Nc2cc(-c3[nH]c([S+](C)[O-])nc3-c3ccc(F)cc3)ccn2)c(OC)c1` (stereo not given), for which, in [1], the 50% inhibitory concentration (IC50) is 11 nM. Further, the inhibition in [2] worked out at 86%. In addition, the Activity in test [3] came out at 88%; in test [4], 83%; in test [5], 92%; in test [6], 93%.
